# Shown are actives, neighbours in structure and some others; about 3.6% of the full set was active somewhere.
# pPAFAH inh: pPAFAH enzyme inhibitors, primary screen, biochemical, fluorescence polarization, human | 1.5% of 330,000 active | inhibition, % at 3.39 µM | AID 463082, 2010 | Platelet-activating factor acetylhydrolase (Homo sapiens), Q13093 | recombinant pPAFAH, FP-rhodamine probe fluorescence polarization;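 active = inhibition above the mean inhibition across the screen plus 3 SD, cut at about 25% in these data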;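 note: inhibitors block binding of the rhodamine activity-based probe so polarization drops; 0% = enzyme with DMSO and 100% = wells lacking pPAFAH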
# IMP-1 inhibitor: IMP-1 metallo-beta-lactamase inhibitors, primary screen, biochemical, epi-absorbance readout, Pseudomonas aeruginosa enzyme; inhibition, % at 5.6 µM; 0.45% of 290,000 active; metallo-beta-lactamase IMP-1 (Pseudomonas aeruginosa); purified IMP-1, nitrocefin hydrolysis, epi-absorbance fluorescence;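 active = inhibition above the mean plus 3 SD of all compounds in the same screening run, cut at about 4.5% in these data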;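 note: 0% = IMP-1 with DMSO and 100% = DMSO wells lacking enzyme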
#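 System: Purified recombinant IMP-1 metallo-beta-lactamase enzyme | Measured by: Fluorescence quenching readout, ex 480/em 530 nm | Replication: Singlicate | Incubation: 15 min preincubation plus 25 min reaction at 25 °C | Evaluation: Percent inhibition from optical density relative to buffer-blank wells | Benchmarks: DMSO with and without IMP-1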
# PAFAH1B3 inh: PAFAH1B3 enzyme inhibitors, primary screen, biochemical, fluorescence polarization, human | Platelet-activating factor acetylhydrolase IB subunit alpha1 (Homo sapiens), Q15102 | recombinant PAFAH1B3, FP-rhodamine probe | inhibition, % at 3.39 µM | 0.28% of 340,000 active | AID 492972, 2010;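 active = inhibition above the screen-wide average of all tested compounds plus 3 SD, cut at about 25% in these data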;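 note: 0% = enzyme with DMSO only and 100% = wells lacking PAFAH1B3 protein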
# Target sequence (Q15102 whole entry, looked up): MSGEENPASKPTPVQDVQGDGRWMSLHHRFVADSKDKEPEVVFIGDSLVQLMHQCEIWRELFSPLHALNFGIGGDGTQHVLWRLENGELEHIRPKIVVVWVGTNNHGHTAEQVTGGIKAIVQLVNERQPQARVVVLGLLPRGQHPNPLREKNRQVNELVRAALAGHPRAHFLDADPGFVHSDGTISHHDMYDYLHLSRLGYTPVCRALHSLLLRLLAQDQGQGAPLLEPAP
# VIM-2 inh: VIM-2 metallo-beta-lactamase inhibitors, primary screen, biochemical, epi-absorbance readout, Pseudomonas aeruginosa enzyme; 0.89% of 290,000 active; inhibition, % at 5.6 µM; purified VIM-2, nitrocefin hydrolysis, epi-absorbance fluorescence;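 active = inhibition above the mean of all tested compounds plus 3 SD, cutoff set per screening run, cut at about 7.5% in these data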;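 note: red hydrolysis product quenches plate fluorescence so inhibitors raise well fluorescence; 0% = enzyme with DMSO and 100% = DMSO without enzyme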
# PAFAH1B2 inh: PAFAH1B2 enzyme inhibitors, primary screen, biochemical, fluorescence polarization, human. AID 492953, 2010. 1.2% of 340,000 active. Platelet-activating factor acetylhydrolase IB subunit alpha2 (Homo sapiens), P68402. recombinant PAFAH1B2, FP-rhodamine activity probe. inhibition, % at 3.39 µM;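 active = inhibition above the mean of all tested compounds plus 3 SD, cut at about 24% in these data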;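 note: 0% = enzyme with DMSO and 100% = wells lacking PAFAH1B2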
# Target sequence (P68402 whole entry, looked up): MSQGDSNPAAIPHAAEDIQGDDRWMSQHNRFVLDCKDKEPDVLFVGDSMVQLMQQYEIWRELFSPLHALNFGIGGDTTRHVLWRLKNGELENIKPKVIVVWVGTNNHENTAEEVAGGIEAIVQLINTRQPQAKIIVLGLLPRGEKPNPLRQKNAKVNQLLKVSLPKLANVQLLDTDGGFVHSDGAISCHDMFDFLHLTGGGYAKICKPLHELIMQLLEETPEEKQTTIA
# PAFAH2 FP inh: PAFAH2 enzyme inhibitors, primary screen, biochemical, fluorescence polarization, human | Platelet-activating factor acetylhydrolase 2, cytoplasmic (Homo sapiens), Q99487 | recombinant PAFAH2, FP-rhodamine activity probe | inhibition, % at 3.39 µM | 0.99% of 340,000 active | AID 492956, 2010;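 active = inhibition above the mean over all tested compounds plus 3 SD, cut at about 30% in these data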;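 note: inhibitors block probe labeling of enzyme so polarization drops; 0% = enzyme with DMSO and 100% = wells lacking PAFAH2 protein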
# Starred values were filed as active, the others as inactive; . = no result shown.
SMILES,pPAFAH inh,IMP-1 inhibitor,PAFAH1B3 inh,VIM-2 inh,PAFAH1B2 inh,PAFAH2 FP inh
C=CCn1c(SCC(=O)N(CC)C2CCS(=O)(=O)C2)nc2scc(-c3ccccc3)c2c1=O (configuration not stated),.,.,-0.6,.,1.3,-3.0
CC(NC(=O)c1ccc(C(=O)c2ccccc2)cc1)c1ccc(S(N)(=O)=O)cc1 (configuration not stated),.,.,-2.2,.,0.5,0.0
CCOC(=O)c1sc(NC(=O)C2CC(=O)N(c3ccc(OCC)cc3)C2)nc1C (configuration not stated),1.4,0.3,-7.7,0.2,3.0,1.1
Cc1cn([C@H]2C[C@H](O)[C@@H](CCC(=O)NCCN3CCCCC3)O2)c(=O)[nH]c1=O,3.1,.,9.1,.,3.5,-0.8
CCn1c(=N)c(C(N)=O)cc2c(=O)n3cccc(C)c3nc21,.,-1.7,.,7.9*,.,.
Cc1ccc(C)c(SCC(=O)N(C)CC(=O)Nc2ccc(N3CCOCC3)cc2)c1,11.9,.,2.4,.,2.9,3.6
COc1ccc(-c2ccc(/C=N/NC(=O)Cc3nnc(N)s3)o2)cc1Cl,24.0,-1.8,.,-1.0,.,.
Cc1c(CCCl)c(Cl)n2c(nc3ccccc32)c1C#N,.,.,12.1,.,5.7,2.5
Cc1cc(N/N=C/c2ccc(O)cc2)c2cccc(C)c2n1,3.3,-1.0,3.3,11.8*,4.7,8.6
CC(=O)C1C(=O)c2c(cccc2[N+](=O)[O-])C1=Nc1ccc(S(N)(=O)=O)cc1 (configuration not stated),25.0*,1.9,34.8*,-3.0,23.3,39.3*
CCOc1ncccc1C(=O)OCC(=O)Nc1cc(C(C)(C)C)ccc1OC,28.4*,.,3.0,.,6.0,6.2
Clc1ccc(C2Nc3cccc4cccc(c34)N2)cc1Cl,6.0,6.1*,16.7,3.1,7.5,12.3
COCc1cc(=O)n2[nH]c(N)nc2n1,-1.2,-2.3,0.4,-1.4,3.6,-0.2
Cc1cc(NCc2ccccn2)n2c(nc3ccccc32)c1C#N,.,-1.5,4.7,11.7*,6.6,12.7
CCOc1ccccc1C(=O)NCC(=O)NCC(c1ccco1)N1CCCCC1 (configuration not stated),-4.9,.,-5.5,.,0.1,8.5
CCOC(=O)c1sc(-c2ccc(C(F)(F)F)cc2)nc1O,13.6,4.9*,14.6,-1.1,10.4,10.8
O=C(Nc1cccc(S(=O)(=O)N2CCOCC2)c1)c1c2c(nc3ccccc13)CCC2,26.7*,-2.9,2.4,0.9,-1.4,-4.3
Cc1cc(=O)n2[nH]c(-c3ccc(F)cc3)cc2n1,8.5,-5.7,4.2,-3.3,2.0,11.5
O=S(=O)(Nc1cccc(S(=O)(=O)N2CCCC2)c1)c1cccc(Br)c1,1.5,.,6.3,.,6.9,3.8
CN(C(=S)Nc1ccc(Oc2ccccc2)cc1)c1ccc(O)cc1,27.2*,-2.8,7.5,-3.6,5.2,-9.5
CC(OC(=O)c1cc(S(=O)(=O)N2CCOCC2)ccc1Br)C(=O)N1CCOCC1 (configuration not stated),2.5,.,-4.4,.,6.0,-3.9
CCN(C(=S)Nc1cccnc1)c1ccccc1,3.7,-2.7,10.5,-2.5,0.4,1.6
CC(C)NC(=S)N/N=C1\CCCCC1C1CCCCC1 (configuration not stated),8.2,-5.4,6.7,-6.8,28.7*,5.3
CC(C)n1nccc1NC(=O)Nc1ccccc1,7.1,9.1*,2.7,-0.1,3.3,-14.2
COC(=O)Cc1cn(-c2ncc(C(F)(F)F)cc2Cl)c2ccccc12,2.0,-4.5,-11.2,-4.4,1.3,-0.8
SMILES,pPAFAH inh,IMP-1 inhibitor,PAFAH1B3 inh,VIM-2 inh,PAFAH1B2 inh,PAFAH2 FP inh
COC/C=C/C1=CC2=CC(=O)C(C)(OC(=O)c3cnc4ccccc4n3)C(=O)C2=CN1c1ccc(CO)cc1 (configuration not stated),39.4*,-3.5,.,-1.4,.,.
O=C(CSc1nc2ccccc2nc1N1CCCCC1)N1CCN(c2ccccc2)CC1,3.8,-2.0,-2.8,-2.7,-0.2,-4.3
O=C1CC(c2cc(-c3ccccc3)no2)C1,1.1,-3.2,13.4,-2.2,3.0,3.7
Cc1ccc(NS(=O)(=O)c2ccc(N3C(=O)CCC3=O)cc2)cc1,23.4,-2.8,1.6,-4.0,1.5,-0.1
CC(C)c1cc(Nc2cccc(O)c2)cc(C(C)C)c1O,25.7*,-1.6,.,0.7,.,.
CC(O)c1nc2ccccc2n1CCOc1ccccc1 (configuration not stated),0.9,-5.6,7.5,-2.1,4.3,2.1
Cc1ccccc1Oc1ccc2c(c1)[C@@H]1C[C@H](N(C)C(=O)c3ccc(C#N)cc3)[C@H]([C@H](C)O)C(=O)N1CC2,.,.,7.3,.,-1.5,18.4
C[C@H]1COC(=O)[C@@H](Cc2ccc(F)cc2)C/C=C\C[C@@H](CC(=O)NCCO)C(=O)N1,1.9,.,-5.7,.,1.5,7.2
CCOC(=O)C1CCN(c2cc3c(cc2NC(=O)c2ccccc2F)n(C)c(=O)n3C)CC1,4.4,17.6*,6.0,1.2,-2.5,4.1
CCOc1ccccc1N1CCN(C(=O)c2ccc(S(=O)(=O)Nc3ccccc3)cc2)CC1,27.2*,.,11.5,.,-0.9,-5.8
Cc1cccc(-c2ccc3c(c2)C2CC3CCN2C)c1 (configuration not stated),.,.,1.6,.,3.0,0.9
CC1CCCN(S(=O)(=O)c2ccc(Cl)s2)C1 (configuration not stated),4.1,-1.8,4.1,-1.8,-1.0,-2.2
CCN(CC)c1ccc(NC(=O)CN(C)Cc2cccs2)cc1,26.4*,-2.0,5.7,-0.9,4.3,7.0
O=C(CN1CCN(S(=O)(=O)c2ccc(Cl)cc2)CC1)NC1CCCC1,-3.4,-1.3,6.5,-2.7,28.7*,2.4
Cc1ccc2oc(=O)c3cc(C(=O)NCCCN4CCCC(C)C4)sc3c2c1 (configuration not stated),2.8,-3.4,8.0,10.7*,-3.4,-2.8
O=C(CN1C(=O)C(c2ccccc2)Oc2cccnc21)NCc1ccccc1F (configuration not stated),3.5,53.6*,0.1,-0.3,4.9,6.3
COc1ccc2c(-c3ccccc3)cc(SCC(N)=O)nc2c1,33.3*,-0.8,-6.3,-0.1,-2.6,-4.8
O=C(O)c1cccnc1C(=O)N1CCc2c([nH]c3ccccc23)C1C(F)(F)F (configuration not stated),1.3,-3.5,.,9.4*,.,.

# From PubChem BioAssay
